Measured values published in ChEMBL document CHEMBL4138124, “Antineoplastic Agents. 605. Isoquinstatins” (2018).
Numbered stars: 1 amine (or outer) side, 2 acyl side, 3 side chain; on linkers, the order of the positions; unused ones are H or OH. Square brackets hold non-standard residues; d marks the D form. Peptide text beside a SMILES is read from it. * marks the point of attachment. Dolaproine = CO[C@@H]([C@@H]1CCCN1)[C@@H](C)C(=O)O; Hexanoyl(6-maleimido) = O=C1C=CC(=O)N1CCCCCC(=O)*; Dil = CC[C@H](C)[C@H](NC)[C@@H](CC(=O)O)OC; PABC = O=C(OCc1ccc(N[*:1])cc1)[*:2]; Cit = NC(=O)NCCC[C@H](N)C(=O)O; NMeV = CN[C@H](C(=O)O)C(C)C; X1 = c1cc(CCN*)c2cnccc2c1; X2 = c1cc(CCN*)c2ccncc2c1; X3 = c1cc2ccc(CCN*)cc2cn1

Columns and labels:
Assay type in all cases: functional
[1] = test system: DU-145; assay: Growth inhibition of human DU145 cells after 48 hrs by SRB assay; conditions: DU-145, 48 h
In short: (§1)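 Cells grown in RPMI1640 with 5% fetal bovine serum, seeded in 96-well plates and incubated 24 h before serial dilutions of compound were added. After a further 48 h, cells were fixed with trichloroacetic acid, stained with sulforhodamine B and read on a plate reader. GI50 (concentration giving 50% reduction in net protein increase) was calculated from optical density data.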

[2] = test system: MCF7; assay: Growth inhibition of human MCF7 cells after 48 hrs by SRB assay; conditions: MCF7, 48 h; in short: as §1
[3] = test system: NCI-H460; assay: Growth inhibition of human NCI-H460 cells after 48 hrs by SRB assay; conditions: NCI-H460, 48 h; in short: as §1
[4] = test system: BXPC-3; assay: Growth inhibition of human BxPC3 cells after 48 hrs by SRB assay; conditions: BXPC-3, 48 h; in short: as §1
[5] = test system: KM-20L2; assay: Growth inhibition of human KM20L2 cells after 48 hrs by SRB assay; conditions: KM-20L2, 48 h; in short: as §1
[6] = test system: SF-268; assay: Growth inhibition of human SF268 cells after 48 hrs by SRB assay; conditions: SF-268, 48 h; in short: as §1

| SMILES | GI50 [1] [nM] | GI50 [2] [nM] | GI50 [3] [nM] | GI50 [4] [nM] | GI50 [5] [nM] | GI50 [6] [nM] |
| --- | --- | --- | --- | --- | --- | --- |
| CC[C@H](C)[C@@H]([C@@H](CC(=O)N1CCC[C@H]1[C@H](OC)[C@@H](C)C(=O)NCCc1cccc2ccncc12)OC)N(C)C(=O)[C@@H](NC(=O)[C@H](C(C)C)N(C)C)C(C)C | 0.053 | 0.133 | 9.03 | 4.25 | 0.146 | 0.07 |
| CC[C@H](C)[C@@H]([C@@H](CC(=O)N1CCC[C@H]1[C@H](OC)[C@@H](C)C(=O)NCCc1cccc2cnccc12)OC)N(C)C(=O)[C@@H](NC(=O)[C@@H](NC)C(C)C)C(C)C (H-[NMeV]V[Dil][Dolaproine]-X2) | 0.677 | 0.095 | 42 | 11 | 0.271 | 0.132 |
| CC[C@H](C)[C@@H]([C@@H](CC(=O)N1CCC[C@H]1[C@H](OC)[C@@H](C)C(=O)NCCc1cccc2ccncc12)OC)N(C)C(=O)[C@@H](NC(=O)[C@@H](NC)C(C)C)C(C)C (H-[NMeV]V[Dil][Dolaproine]-X1) | 0.42 | 0.271 | 122 | 40.6 | 0.542 | 0.135 |
| CC[C@H](C)[C@@H]([C@@H](CC(=O)N1CCC[C@H]1[C@H](OC)[C@@H](C)C(=O)NCCc1cccc2ccncc12)OC)N(C)C(=O)[C@@H](NC(=O)[C@H](C(C)C)N(C)C(=O)OCc1ccc(NC(=O)[C@H](CCCNC(N)=O)NC(=O)[C@@H](NC(=O)CCCCCN2C(=O)C=CC2=O)C(C)C)cc1)C(C)C ({Hexanoyl(6-maleimido)}-V[Cit][PABC][NMeV]V[Dil][Dolaproine]-X1) | 23.2 | 22.4 | 2240 | 524 | 32.2 | 16.5 |
| CC[C@H](C)[C@@H]([C@@H](CC(=O)N1CCC[C@H]1[C@H](OC)[C@@H](C)C(=O)NCCc1cccc2cnccc12)OC)N(C)C(=O)[C@@H](NC(=O)[C@H](C(C)C)N(C)C(=O)OCc1ccc(NC(=O)[C@H](CCCNC(N)=O)NC(=O)[C@@H](NC(=O)CCCCCN2C(=O)C=CC2=O)C(C)C)cc1)C(C)C ({Hexanoyl(6-maleimido)}-V[Cit][PABC][NMeV]V[Dil][Dolaproine]-X2) | 26.9 | 21.7 | 396 | 307 | 30.7 | 9.72 |
| CC[C@H](C)[C@@H]([C@@H](CC(=O)N1CCC[C@H]1[C@H](OC)[C@@H](C)C(=O)NCCc1cccc2cnccc12)OC)N(C)C(=O)[C@@H](NC(=O)[C@H](C(C)C)N(C)C)C(C)C | 2.79 | 0.279 | 17.3 | 7.31 | 0.385 | 0.266 |
| CC[C@H](C)[C@@H]([C@@H](CC(=O)N1CCC[C@H]1[C@H](OC)[C@@H](C)C(=O)NCCc1ccc2ccncc2c1)OC)N(C)C(=O)[C@@H](NC(=O)[C@@H](NC)C(C)C)C(C)C (H-[NMeV]V[Dil][Dolaproine]-X3) | 0.122 | 0.149 | 54.2 | 44.7 | 0.569 | 0.325 |
| CC[C@H](C)[C@@H]([C@@H](CC(=O)N1CCC[C@H]1[C@H](OC)[C@@H](C)C(=O)NCCc1ccc2ccncc2c1)OC)N(C)C(=O)[C@@H](NC(=O)[C@H](C(C)C)N(C)C)C(C)C | 0.033 | 0.186 | 9.3 | 4.39 | 0.399 | 0.068 |
| CC[C@H](C)[C@@H]([C@@H](CC(=O)N1CCC[C@H]1[C@H](OC)[C@@H](C)C(=O)NCCc1ccc2ccncc2c1)OC)N(C)C(=O)[C@@H](NC(=O)[C@H](C(C)C)N(C)C(=O)OCc1ccc(NC(=O)[C@H](CCCNC(N)=O)NC(=O)[C@@H](NC(=O)CCCCCN2C(=O)C=CC2=O)C(C)C)cc1)C(C)C ({Hexanoyl(6-maleimido)}-V[Cit][PABC][NMeV]V[Dil][Dolaproine]-X3) | 15.7 | 18 | 448 | 149 | 32.2 | 9.72 |
| CC[C@H](C)[C@@H]([C@@H](CC(=O)N1CCC[C@H]1[C@H](OC)[C@@H](C)C(=O)NCCc1ccc2cccnc2c1)OC)N(C)C(=O)[C@@H](NC(=O)[C@H](C(C)C)N(C)C)C(C)C | – | – | 1.19 | – | – | 0.03 |
